Assay results collected from several papers.
Protocols differ between the studies behind these lines.
Target: Ephrin type-B receptor 3 (EPHB3, Homo sapiens, UniProt P54753)
Residues used in one study (P54753 34-998): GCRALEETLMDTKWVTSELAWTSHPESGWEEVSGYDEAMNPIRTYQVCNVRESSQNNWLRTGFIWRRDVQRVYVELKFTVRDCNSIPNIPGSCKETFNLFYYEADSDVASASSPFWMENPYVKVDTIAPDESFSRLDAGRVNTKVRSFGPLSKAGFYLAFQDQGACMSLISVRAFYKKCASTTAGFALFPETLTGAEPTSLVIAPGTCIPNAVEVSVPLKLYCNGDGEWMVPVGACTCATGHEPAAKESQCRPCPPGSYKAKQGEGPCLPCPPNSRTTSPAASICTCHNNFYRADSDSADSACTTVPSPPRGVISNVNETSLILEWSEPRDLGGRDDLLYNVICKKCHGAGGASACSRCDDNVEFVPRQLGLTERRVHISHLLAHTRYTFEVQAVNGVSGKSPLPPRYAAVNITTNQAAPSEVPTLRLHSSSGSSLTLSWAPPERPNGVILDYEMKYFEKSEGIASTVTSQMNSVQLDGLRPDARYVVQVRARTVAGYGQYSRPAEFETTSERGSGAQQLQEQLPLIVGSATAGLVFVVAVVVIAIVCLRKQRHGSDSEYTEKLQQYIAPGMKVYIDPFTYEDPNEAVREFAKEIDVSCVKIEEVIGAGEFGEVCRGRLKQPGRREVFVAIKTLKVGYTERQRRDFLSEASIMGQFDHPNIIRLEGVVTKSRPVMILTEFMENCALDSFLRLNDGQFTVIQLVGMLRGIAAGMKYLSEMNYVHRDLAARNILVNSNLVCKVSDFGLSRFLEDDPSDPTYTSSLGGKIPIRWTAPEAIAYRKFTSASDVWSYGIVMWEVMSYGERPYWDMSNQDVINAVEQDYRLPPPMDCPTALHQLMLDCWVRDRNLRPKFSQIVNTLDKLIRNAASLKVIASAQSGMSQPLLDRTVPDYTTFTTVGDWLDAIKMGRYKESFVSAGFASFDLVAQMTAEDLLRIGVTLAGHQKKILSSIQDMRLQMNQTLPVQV

Compound | observed | method | tested at | remaining binding [%]
Cc1cnc(Nc2ccc(C(=O)N3CCC(N4CCCC4)CC3)cc2)nc1-c1cc2ccccc2s1 | binding | competition with immobilised ligand | 1 µM | 77
COc1cnc(Nc2cccc(S(N)(=O)=O)c2)nc1N1CCN(c2ccccc2)C(=O)C1 | binding | competition with immobilised ligand | 1 µM | 100
Nc1ncc2c(n1)-c1c([nH]c3ccc(C#CC4CC4)cc13)CCCC2 | binding | competition with immobilised ligand | 1 µM | 100
O=C(NCC1CCOCC1)c1n[nH]cc1NC(=O)c1c(F)cccc1F | binding | competition with immobilised ligand | 1 µM | 100
COCCOc1nc(-c2ccc(Cl)nc2)nc2c1CN(C(=O)c1ncn3ccccc13)CC2 | cell-free assay | competition with immobilised ligand | 0.1 µM | 100
CN(C)c1nccc(-c2cnn3ncccc23)n1 | binding | – | 1 µM | 88
O=C(NCCCC1CCCCC1)c1ccc(CNC(=O)c2cnn(-c3ccccc3)c2C(F)(F)F)cc1 | cell-free assay | competition with immobilised ligand | 0.1 µM | 79
c1cnn2ncc(-c3ccnc(N4CCC45COC5)n3)c2c1 | binding | – | 1 µM | 87
Cc1cc(-n2nc(Cc3cc(F)cc(C(F)(F)F)c3)nc2C)ccc1C(N)=O | cell-free assay | competition with immobilised ligand | 1 µM | 100
CN(CCCC(F)(F)F)c1nccc(-c2cnn3ncccc23)n1 | binding | – | 1 µM | 87
COc1ccc2c(c1)O[C@H](c1ccc(OC)c(OC)c1)C[C@@H]2NC(=O)C1(c2ccc3c(c2)OC(F)(F)O3)CC1 | cell-free assay | competition with immobilised ligand | 1 µM | 91
COc1cnc(Nc2cccc(S(N)(=O)=O)c2)nc1N1CCN(c2ccccc2)CC1 | binding | competition with immobilised ligand | 1 µM | 100
COc1ncc2cc3ccccc3nc2c1C#N | cell-free assay | competition with immobilised ligand | 5 µM | 1.4
Cc1cnn2ncc(-c3ccnc(N(C)C)n3)c2c1 | binding | – | 1 µM | 100
O=C(NCCCN1CCOCC1)c1ccc(Nc2ncc(Cl)c(-c3ccc(Cl)s3)n2)cc1 | binding | competition with immobilised ligand | 1 µM | 95
CCN1CCN(Cc2ccc(C(=O)Nc3ccc(C)c(Oc4ccc5c(c4)CC(=O)N5)c3)cc2C(F)(F)F)CC1 | binding | competition with immobilised ligand | 1 µM | 100
Cc1c(C(=O)O)cc(-c2ccc(C3CCNCC3)cc2)c2ccc(-c3ccc(C(F)(F)F)cc3)cc12 | cell-free assay | competition with immobilised ligand | 1 µM | 100
C[C@@H]1CCN(c2nccc(-c3cnn4ncccc34)n2)C1 | binding | – | 1 µM | 100
O=S(=O)(NC1CCC(c2cc(F)ccc2F)(S(=O)(=O)c2ccc(Cl)cc2)CC1)C(F)(F)F (centres unmarked) | cell-free assay | competition with immobilised ligand | 1 µM | 100
N[C@H]1CCN(c2nccc(-c3cnn4ncccc34)n2)C1 | binding | – | 1 µM | 97
